Measured values as given in the M2OR odorant receptor database.

target: T1, UniProt Q8VGT4; conditions: stereoisomer not certain
T1 sequence (whole entry): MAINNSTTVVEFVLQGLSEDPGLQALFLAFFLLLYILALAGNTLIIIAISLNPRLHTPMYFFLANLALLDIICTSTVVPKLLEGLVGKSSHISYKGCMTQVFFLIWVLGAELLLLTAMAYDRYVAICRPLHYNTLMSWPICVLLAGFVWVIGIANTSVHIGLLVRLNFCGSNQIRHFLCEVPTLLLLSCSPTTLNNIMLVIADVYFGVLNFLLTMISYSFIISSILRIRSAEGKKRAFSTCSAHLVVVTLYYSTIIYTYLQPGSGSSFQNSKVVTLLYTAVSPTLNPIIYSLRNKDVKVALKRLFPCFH
In short: (§1)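 Each receptor–molecule pair is labelled responsive or non-responsive (inactive) according to whether the original authors judged the measured signal statistically different from baseline. The data were taken from the main text and supplementary material of published papers and checked for typos and inconsistencies. Assay methods differed by source, with transient luciferase assays in mammalian cell lines being common.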

Odorant receptor agonist call, inactive:
CCCCCCCCO
CCCCC(C)=O
CCCCCCCCCS
CCCCCCCCCC(=O)[O-].[H+]
CCCCCCO
CC(=O)OCc1ccccc1
CCCCCCCCCO
CCCCCCC(C)=O
CCCCOC=O
CCCCCOC(=O)CCCCC

target: T2, UniProt Q8VGU3; conditions: stereoisomer not certain
T2 sequence (whole entry): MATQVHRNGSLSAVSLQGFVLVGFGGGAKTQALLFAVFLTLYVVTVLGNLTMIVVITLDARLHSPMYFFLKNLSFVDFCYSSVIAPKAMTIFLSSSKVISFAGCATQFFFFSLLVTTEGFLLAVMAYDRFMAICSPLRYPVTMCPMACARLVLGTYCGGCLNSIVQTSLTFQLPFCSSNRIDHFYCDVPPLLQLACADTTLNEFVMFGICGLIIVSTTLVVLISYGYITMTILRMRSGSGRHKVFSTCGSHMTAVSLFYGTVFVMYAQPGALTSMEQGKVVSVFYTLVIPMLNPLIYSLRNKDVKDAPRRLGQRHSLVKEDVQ
In short: as §1

Odorant receptor agonist call, inactive:
CCCCCC=O
CCCCCCCO
O=C1CCOc2ccccc21
CCCCCCOC(C)=O
O=C(c1ccccc1)c1ccccc1
CCCCCCCCC(=O)O
CC12CCC(CC1=O)C2(C)C (configuration not stated)
CCCCCCCCO
CCCCC(C)=O
CCCCCCCCCS
CCCCCCCCCC(=O)[O-].[H+]
CCCCCCO
CC(=O)OCc1ccccc1
CCCCCCCCCO
CCCCCCC(C)=O
CCCCOC=O
CCCCCOC(=O)CCCCC

target: T3, UniProt Q8VGV1; conditions: stereoisomer not certain
T3 sequence (whole entry): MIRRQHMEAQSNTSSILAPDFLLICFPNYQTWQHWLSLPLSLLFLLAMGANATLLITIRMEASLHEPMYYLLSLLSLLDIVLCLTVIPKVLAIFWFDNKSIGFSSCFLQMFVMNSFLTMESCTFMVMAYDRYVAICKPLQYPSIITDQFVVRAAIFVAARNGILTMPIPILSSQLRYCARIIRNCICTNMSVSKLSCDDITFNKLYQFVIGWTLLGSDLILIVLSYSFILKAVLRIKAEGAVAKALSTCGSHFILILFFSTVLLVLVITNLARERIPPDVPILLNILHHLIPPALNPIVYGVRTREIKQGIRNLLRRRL
In short: as §1

Odorant receptor agonist call, inactive:
O=c1ccc2ccccc2o1
CCCCCC=O
CCCCCCCO
O=C1CCOc2ccccc21
CCCCCCOC(C)=O
O=C(c1ccccc1)c1ccccc1
CC12CCC(CC1=O)C2(C)C (configuration not stated)
CCCCCCCCO
CCCCC(C)=O
CCCCCCCCCS
CCCCCCO
CC(=O)OCc1ccccc1
CCCCCCCCCO
CCCCCCC(C)=O
CCCCOC=O
CCCCCOC(=O)CCCCC

Odorant receptor agonist call, active:
CCCCCCCCC(=O)O
CCCCCCCCCC(=O)[O-].[H+]

target: T4, UniProt Q8VGV7; conditions: stereoisomer not certain
T4 sequence (whole entry): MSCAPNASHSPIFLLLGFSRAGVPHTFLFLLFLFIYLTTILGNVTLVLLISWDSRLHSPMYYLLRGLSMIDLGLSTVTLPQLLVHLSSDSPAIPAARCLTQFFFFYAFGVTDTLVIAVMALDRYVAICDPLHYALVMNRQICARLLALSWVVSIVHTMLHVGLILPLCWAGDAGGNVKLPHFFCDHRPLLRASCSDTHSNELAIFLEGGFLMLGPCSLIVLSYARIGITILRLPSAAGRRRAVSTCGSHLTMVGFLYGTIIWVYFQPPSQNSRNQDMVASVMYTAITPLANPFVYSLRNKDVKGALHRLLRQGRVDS
In short: as §1

Odorant receptor agonist call, inactive:
CCCCCC=O
CCCCCCCO
O=C1CCOc2ccccc21
CCCCCCOC(C)=O
O=C(c1ccccc1)c1ccccc1
CCCCCCCCC(=O)O
CC12CCC(CC1=O)C2(C)C (configuration not stated)
CCCCCCCCO
CCCCC(C)=O
CCCCCCCCCS
CCCCCCCCCC(=O)[O-].[H+]
CCCCCCO
CC(=O)OCc1ccccc1
CCCCCCCCCO
CCCCCCC(C)=O
CCCCOC=O
CCCCCOC(=O)CCCCC
